What is called IC50 is the midpoint of a concentration-inhibition curve. High values mean weaker potency, low ones greater potency.

The values below come from ChEMBL document CHEMBL3351368, “Biphenyl-4-carboxylic acid [2-(1H-indol-3-yl)-ethyl]-methylamide (CA224), a nonplanar analogue of fascaplysin, inhibits Cdk4 and tubulin polymerization: evaluation of in vitro and in vivo anticancer activity” (J Med Chem, 2014).

In assay [1] the target is Cyclin-dependent kinase 1/cyclin B1 (Homo sapiens, UniProt P06493). The assay can be described thus: Binding affinity to human CDK1/cyclinB1. Type of assay: protein-complex assay.
Chain of Cyclin-dependent kinase 1/cyclin B1 (P06493 whole entry): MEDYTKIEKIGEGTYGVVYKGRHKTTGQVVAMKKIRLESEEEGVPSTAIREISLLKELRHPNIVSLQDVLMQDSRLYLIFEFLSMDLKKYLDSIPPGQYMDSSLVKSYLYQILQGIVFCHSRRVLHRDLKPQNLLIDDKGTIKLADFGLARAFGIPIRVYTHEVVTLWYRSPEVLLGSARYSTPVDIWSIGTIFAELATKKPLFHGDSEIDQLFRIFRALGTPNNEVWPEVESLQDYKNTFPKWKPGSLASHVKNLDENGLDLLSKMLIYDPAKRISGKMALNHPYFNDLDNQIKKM
Chain of Cyclin-dependent kinase 1/cyclin B1 (P14635 whole entry, further chain): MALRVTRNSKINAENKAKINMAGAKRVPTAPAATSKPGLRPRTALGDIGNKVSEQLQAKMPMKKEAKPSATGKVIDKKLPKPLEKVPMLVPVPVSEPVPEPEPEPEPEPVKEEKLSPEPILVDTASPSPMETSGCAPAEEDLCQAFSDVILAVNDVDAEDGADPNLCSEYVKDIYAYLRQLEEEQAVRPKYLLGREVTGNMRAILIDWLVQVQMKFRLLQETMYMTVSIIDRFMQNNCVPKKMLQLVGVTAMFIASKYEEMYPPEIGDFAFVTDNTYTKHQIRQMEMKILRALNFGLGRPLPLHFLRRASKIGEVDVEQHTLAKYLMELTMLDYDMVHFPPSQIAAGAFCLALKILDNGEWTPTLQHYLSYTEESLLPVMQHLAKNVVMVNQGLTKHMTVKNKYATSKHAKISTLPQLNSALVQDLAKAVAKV
Assay [2] can be described thus: Growth inhibition of mouse BNL-CL2 cells after 48 hrs by MTT assay. Type of assay: functional, cell-based. As to conditions: BNL CL.2, 48 h. In a few lines:
(§1)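 MTT cell proliferation assay. IC50 (µM) was defined as the concentration giving 50% inhibition of cell growth.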
(Tetrazolium assays rely on reduction of a dye to a coloured formazan, in cell work by metabolically active cells.)

A short description of assay [3]: Growth inhibition of p53His273 mut, pRb+ human MiaPaCa cells after 48 hrs by MTT assay. The assay is classed as functional. Conditions: MIA PaCa-2, 48 h. In a few lines: as §1
Assay [4] relates to NCI-H1299. Description: Growth inhibition of p53 null, pRb+ human NCI-H1299 cells after 48 hrs by MTT assay. Type of assay: functional, cell-based. As to conditions: NCI-H1299, 48 h. In a few lines: as §1
Assay [5] has as its target CDK9/cyclin T1 (Homo sapiens, UniProt P50750). The assay can be described thus: Binding affinity to human CDK9/cyclinT1. The assay is classed as protein-complex assay.
Assay [6] in a line: Growth inhibition of mouse BNL-SVA.8 cells after 48 hrs by MTT assay. The assay is classed as functional. Put shortly:
as §1

Assay [7] has as its system NCI-H358. Description: Growth inhibition of p53 null, pRb null human NCI-H358 cells after 48 hrs by MTT assay. The assay is classed as functional, cell-based. As to conditions: NCI-H358, 48 h. In a few lines: as §1
Assay [8] can be described thus: Growth inhibition of p53+, pRb+ human NCI-H460 cells after 48 hrs by MTT assay. The assay is classed as functional, cell-based. As to conditions: NCI-H460, 48 h. Put shortly: as §1
Assay [9] in a line: Displacement of ethidium bromide from closed circular plasmid DNA (unknown origin) by fluorescence quenching assay.
For assay [10], the target named is Cyclin-dependent kinase 4/cyclin D1 (Homo sapiens, UniProt P11802). Description: Binding affinity to human CDK4/cyclinD1 using GST-pRB152 as substrate by chemiluminescence assay. The assay is classed as protein-complex assay.
Chain of Cyclin-dependent kinase 4/cyclin D1 (P11802 whole entry): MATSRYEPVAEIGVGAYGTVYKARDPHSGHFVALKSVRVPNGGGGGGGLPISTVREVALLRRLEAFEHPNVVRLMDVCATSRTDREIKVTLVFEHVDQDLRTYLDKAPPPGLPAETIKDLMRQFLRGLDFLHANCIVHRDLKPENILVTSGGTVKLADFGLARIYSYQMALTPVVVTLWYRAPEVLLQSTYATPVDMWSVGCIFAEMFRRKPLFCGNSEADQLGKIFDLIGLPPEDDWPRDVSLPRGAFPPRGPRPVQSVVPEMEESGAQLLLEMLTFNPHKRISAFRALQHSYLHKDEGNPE
Chain of Cyclin-dependent kinase 4/cyclin D1 (P24385 whole entry, further chain): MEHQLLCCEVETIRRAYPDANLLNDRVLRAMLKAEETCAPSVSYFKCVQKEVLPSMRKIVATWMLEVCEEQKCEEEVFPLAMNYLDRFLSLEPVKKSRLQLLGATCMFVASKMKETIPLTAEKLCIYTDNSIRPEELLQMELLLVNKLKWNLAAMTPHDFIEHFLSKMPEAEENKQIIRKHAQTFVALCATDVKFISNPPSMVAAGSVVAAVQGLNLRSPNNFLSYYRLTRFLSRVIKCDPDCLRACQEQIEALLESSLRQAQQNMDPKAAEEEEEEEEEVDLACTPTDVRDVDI
Assay [11] relates to A549. The assay can be described thus: Growth inhibition of p53+, pRb+ human A549 cells after 48 hrs by MTT assay. Conditions: A549, 48 h. Type of assay: functional, cell-based. Put shortly: as §1
Assay [12] concerns the target CDK2/Cyclin A2 (Homo sapiens, UniProt P24941). Description: Binding affinity to human CDK2/cyclinA using GST-pRB152 as substrate by chemiluminescence assay. Type of assay: protein-complex assay.
The nature of assay [13]: Growth inhibition of p53 null,pRb+ human PC3 cells after 48 hrs by MTT assay. Conditions: PC-3, 48 h. Type of assay: functional, cell-based. In a few lines:
as §1

Assay [14] concerns the target Cyclin-dependent kinase 2/cyclin E1 (Homo sapiens, UniProt P24941). Description: Binding affinity to human CDK2/cyclinE. The assay is classed as protein-complex assay.
Assay [15] in a line: Growth inhibition of p53 null, pRb+ human Calu1 cells after 48 hrs by MTT assay. As to conditions: Calu-1, 48 h. Type of assay: functional, cell-based. In a few lines: as §1
A short description of assay [16]: Growth inhibition of p53+, pRb+ human LS 174T cells after 48 hrs by MTT assay. The assay is classed as functional, cell-based. As to conditions: LS174T. Put shortly:
as §1

Molecules are shown by their SMILES. The source made the active and inactive calls. A value given as a limit tells only on which side of the number the result lay.

Chain of CDK9/cyclin T1 (O60563 whole entry): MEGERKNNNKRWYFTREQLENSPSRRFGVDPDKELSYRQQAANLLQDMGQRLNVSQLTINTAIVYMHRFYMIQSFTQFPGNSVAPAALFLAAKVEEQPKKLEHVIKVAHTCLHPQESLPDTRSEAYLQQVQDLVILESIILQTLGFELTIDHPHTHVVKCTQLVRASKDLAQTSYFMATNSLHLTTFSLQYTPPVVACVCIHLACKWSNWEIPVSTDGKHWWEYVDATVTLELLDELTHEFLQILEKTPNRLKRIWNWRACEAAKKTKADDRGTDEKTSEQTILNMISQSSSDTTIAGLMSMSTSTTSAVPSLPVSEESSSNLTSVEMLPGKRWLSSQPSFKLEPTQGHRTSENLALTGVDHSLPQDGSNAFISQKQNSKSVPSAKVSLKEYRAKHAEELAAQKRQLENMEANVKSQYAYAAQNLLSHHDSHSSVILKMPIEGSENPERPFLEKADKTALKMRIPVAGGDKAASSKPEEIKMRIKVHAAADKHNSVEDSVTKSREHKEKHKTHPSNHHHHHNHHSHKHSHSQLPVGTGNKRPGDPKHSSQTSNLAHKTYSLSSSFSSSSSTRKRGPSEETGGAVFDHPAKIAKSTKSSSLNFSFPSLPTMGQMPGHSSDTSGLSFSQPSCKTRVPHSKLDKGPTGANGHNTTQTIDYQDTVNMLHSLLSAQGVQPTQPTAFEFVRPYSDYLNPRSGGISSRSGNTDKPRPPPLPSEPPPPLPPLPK
Chain of CDK9/cyclin T1 (P50750 whole entry): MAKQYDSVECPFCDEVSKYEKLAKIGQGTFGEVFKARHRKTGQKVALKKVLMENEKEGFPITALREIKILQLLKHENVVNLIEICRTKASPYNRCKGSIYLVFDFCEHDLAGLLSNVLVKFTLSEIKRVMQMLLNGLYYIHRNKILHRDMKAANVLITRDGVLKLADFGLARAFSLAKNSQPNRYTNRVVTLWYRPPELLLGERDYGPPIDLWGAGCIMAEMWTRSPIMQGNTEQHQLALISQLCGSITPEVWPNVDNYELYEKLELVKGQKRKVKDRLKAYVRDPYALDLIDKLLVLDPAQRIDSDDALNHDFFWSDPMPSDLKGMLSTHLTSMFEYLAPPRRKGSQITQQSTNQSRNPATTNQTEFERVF

As to `CN(CCc1c[nH]c2ccccc12)C(=O)c1ccc(Cl)cc1`, the IC50 is over 500 µM in assay [1]; 29 µM in [2]; 31 µM in assay [3]; 21 µM in assay [4]; over 1000 µM in assay [5]; 32 µM in [6]. For the same molecule, the IC50 stood at 26 µM in [7] and 24 µM in [8]. The inhibition entry in assay [9] is “inactive”.

Regarding `CN(CCc1c[nH]c2ccccc12)C(=O)c1ccc(C(C)(C)C)cc1`, the IC50 is over 500 µM in assay [1]; 18 µM in assay [2]; 10.2 µM in [3]; 11.5 µM in [4]; over 1000 µM in [5]; 22 µM in assay [6]. In addition, the IC50 in assay [7] stood at 14 µM; in assay [8], 9.8 µM. Further, the inhibition result in assay [9] is “inactive”.

As for `O=C1c2ccccc2-[n+]2ccc3c([nH]c4ccccc43)c21` [FASCAPLYSIN CHLORIDE], the IC50 was over 250 µM in assay [1]; 0.41 µM in [10]; 0.69 µM in [11]; over 250 µM in assay [12]; over 250 µM in assay [5]; 0.92 µM in assay [13]. The IC50 in [14] is over 250 µM; in [15], 1.3 µM; in [9] it was 5 µM; in assay [16] it was 0.88 µM.
